Test results taken from PubChem BioAssay AID1296 (Columbia University Molecular Screening Center, 2008).
The whole screen tested about 130,000 compounds, of which about 1,000 (0.77%) were called active. Not shown: some 1% with an inconclusive outcome.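 The calls were made as follows: active = activation at 2 µM above a set limit, confirmed on inspection of the cell images; inconclusive = above the set limit but not confirmed on image inspection; inactive = the rest.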 The sample as a whole holds a higher share of actives than the screen did.

Assay: insulin gene promoter stimulation in islet cells – imaging, TRM-6 cells, eGFP reporter, cell count, primary screen (AID 1296);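 as to activation: share of cells whose green reporter signal exceeds an intensity cutoff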
Settings: at 2 µM; activation: stronger effect = higher value, plate-scaled: unstimulated 0, stimulated control 100; normalized cell count: measured here: cell count (toxicity)
Outline: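 Test system: human fetal islet-derived TRM-6 cells with tamoxifen-inducible insulin promoter–eGFP reporter. Compound dosing: 2 µM final, single concentration. Incubation: tamoxifen pre-incubation 15 h overnight, then compound exposure 48 h at 37 °C. Signal: fixed-cell fluorescence microscopy, eGFP plus Hoechst.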

With `CS(=O)(=O)N(Cc1ccccc1)c1ccc(C(=O)NN=C2CCCCCC2)cc1` as the molecule, how does the activation read?
The activation was -6.9% (inactive).

And the normalized cell count?
The normalized cell count was 150%.

For `O=C(Nc1cccc(Cl)c1)Nc1nnc(-c2ccccc2)o1`, which activation is on record?
The activation was 4.65% (inactive).

And the normalized cell count?
Its normalized cell count is 60.8%.

With `CCOC(=O)C(NC(=O)CC(C)C)(Nc1sc2c(c1C(N)=O)CCCC2)C(F)(F)F` (stereo not drawn) as the molecule, how does the activation read?
Its activation is 450% (active).

What about the normalized cell count of the same molecule?
Its normalized cell count is 72.9%.

Which activation does the source give for `Cc1onc(C(=O)NN)c1C(=O)N1CCN(C(c2ccccc2)c2ccccc2)CC1` here?
Its activation is -81.8% (inactive).

What about the normalized cell count of the same molecule?
Its normalized cell count is 29.3%.

With `CCCOCC(O)CC(CC)C(=O)NNC(=S)Nc1ccccc1` (stereo not drawn) as the molecule, how does the activation read?
The activation was 0% (inactive).

And the normalized cell count?
The normalized cell count was 106%.

For `O=C(CSc1nn(-c2ccc(F)cc2)c(=S)s1)NC1CCS(=O)(=O)C1` (stereo not drawn), which activation is on record?
Its activation is 5.88% (inactive).

What about the normalized cell count of the same molecule?
The normalized cell count was 104%.

Which activation does the source give for `O=C(Nc1ccccc1)OCc1cn(-c2ccc(Cl)cc2)nn1` here?
Its activation is 6.06% (inactive).

And the normalized cell count?
The normalized cell count was 118%.

Which activation does the source give for `CCOc1cc(/C=C2/C(=N)N3OC(C)=CC3=NC2=O)ccc1OC` here?
The activation was 6.67% (inactive).

What about the normalized cell count of the same molecule?
Its normalized cell count is 55.1%.

What does the source list for `COC(=O)CSc1nnc(-c2cccnc2)o1`?
activation: 5.13% (inactive); normalized cell count: 134%

With `COc1ccc(CS(=O)/C(Cl)=C(/Cl)C(=O)Nc2ccc(OC)nc2)cc1` (stereo not drawn) as the molecule, how does the activation read?
The activation was 669% (active).

And the normalized cell count?
Its normalized cell count is 10.6%.

For `COC(=O)c1cc(C(=O)CSc2nc(C)cc(C)n2)ccc1O`, which activation is on record?
Its activation is -5.56% (inactive).

What about the normalized cell count of the same molecule?
Its normalized cell count is 111%.

What does the source list for `Cc1nc(CC(=O)NNS(=O)(=O)c2ccc(F)c(Cl)c2)cs1`?
activation: -7.69% (inactive); normalized cell count: 104%

What does the source list for `O=C(c1ccc(Cl)c([N+](=O)[O-])c1)N1CCN(c2ccccc2)CC1`?
activation: 4.35% (inactive); normalized cell count: 49.2%

What does the source list for `CC(C)CCNC(=O)CC1C(=O)N(Cc2ccccc2)C(C)c2nc3ccccc3n21` (stereo not drawn)?
activation: 127% (inactive); normalized cell count: 118%

For `COc1cc(NC(=O)CSc2nnc3ccc(-c4ccncc4)nn23)cc(OC)c1`, which activation is on record?
Its activation is -5.26% (inactive).

What about the normalized cell count of the same molecule?
The normalized cell count was 108%.

Which activation does the source give for `CCOc1nnc(C)c2c(C)n(-c3cccc(Cl)c3)nc12` here?
The activation was 162% (active).

And the normalized cell count?
The normalized cell count was 134%.

With `COC(=O)CSc1nc(C)c2ccc(OC)cc2n1` as the molecule, how does the activation read?
The activation was 438% (active).

What about the normalized cell count of the same molecule?
The normalized cell count was 69.4%.

Which activation does the source give for `Cc1ccccc1OCC(=O)NCC(=O)OCC(=O)c1ccc2ccccc2c1` here?
Its activation is -2.78% (inactive).

What about the normalized cell count of the same molecule?
Its normalized cell count is 105%.

Which results are given for `Cc1ccc(S(=O)(=O)c2ccc(Cl)cc2)cc1S(=O)(=O)NC(C(=O)O)C(C)C` (stereo not drawn)?
activation: 3.85% (inactive); normalized cell count: 127%

With `CCn1c(SCC(=O)Nc2nccs2)nnc1-c1ccco1` as the molecule, how does the activation read?
Its activation is 0% (inactive).

What about the normalized cell count of the same molecule?
The normalized cell count was 131%.

Which results are given for `COc1ccc(C)cc1NC(=O)CSc1ccc(Cl)cc1`?
activation: -5.56% (inactive); normalized cell count: 93.7%

For `O=C(Nc1ccc(S(=O)(=O)N2CCc3ccccc3C2)cc1)c1ccccc1`, which activation is on record?
Its activation is 407% (active).

And the normalized cell count?
The normalized cell count was 116%.

Which activation does the source give for `Cc1nn2c3cc(N4CCOCC4)ccc3nc2c2ccccc12` here?
Its activation is 63.5% (inactive).

What about the normalized cell count of the same molecule?
The normalized cell count was 79.7%.

What does the source list for `COc1ccc(-c2noc(-c3ccc(C)cc3)n2)cc1`?
activation: 1.41% (inactive); normalized cell count: 143%

For `COc1ccc(-c2nc(-c3ccccc3)no2)c(OC)c1`, which activation is on record?
Its activation is 0% (inactive).

And the normalized cell count?
Its normalized cell count is 103%.

With `N#C/C(=C\C1=C(N2CCOCC2)C(=C\c2ccccc2)/CC1)C(=O)Nc1ccccc1F` as the molecule, how does the activation read?
The activation was 525% [fluoresces] (active).

And the normalized cell count?
Its normalized cell count is 109%.

Which activation does the source give for `CC1=NNC(=O)C1CCC(=O)N/N=C\c1ccc(Cl)c(Cl)c1` (stereo not drawn) here?
Its activation is 0% (inactive).

What about the normalized cell count of the same molecule?
The normalized cell count was 124%.

Which results are given for `CCOC(=O)N1CCN(C(=O)COc2ccc(Cl)cc2C)CC1`?
activation: 193% (inactive); normalized cell count: 63.4%

For `COC(=O)c1ccc(COC(=O)c2c(C)nn(Cc3ccccc3Cl)c2Cl)o1`, which activation is on record?
The activation was 5.26% (inactive).

And the normalized cell count?
Its normalized cell count is 164%.

Which results are given for `CCN(CCO)C(=S)Nc1cc(C(=O)OC)ccc1C(=O)OC`?
activation: 3.45% (inactive); normalized cell count: 127%

Which activation does the source give for `COc1ccc(OC(C)C(=O)Nc2cccnc2)cc1` (stereo not drawn) here?
Its activation is -8.57% (inactive).

What about the normalized cell count of the same molecule?
The normalized cell count was 50%.

Which activation does the source give for `O=C1OC(NC(=O)c2ccccc2)C(N2CCOCC2)=C1Cl` (stereo not drawn) here?
The activation was 162% (active).

And the normalized cell count?
Its normalized cell count is 118%.

With `COc1ccc(CC(=O)NCc2nnc(SCC(=O)Nc3nccs3)n2C)cc1` as the molecule, how does the activation read?
The activation was 330% (active).

And the normalized cell count?
Its normalized cell count is 83.7%.

With `O=C(NC1CCCC1)C(NS(=O)(=O)c1ccc(Br)s1)c1ccccc1` (stereo not drawn) as the molecule, how does the activation read?
The activation was 107% (inactive).

And the normalized cell count?
Its normalized cell count is 72.4%.

Which results are given for `O=C1C(Cl)=C(N2CCOCC2)C(=O)N1c1ccccc1`?
activation: 0% (inactive); normalized cell count: 129%

What does the source list for `O=C(O)COc1ccc(/C=N/O)cc1Br`?
activation: 8.33% (inactive); normalized cell count: 101%

For `c1ccc(CC2CCN(c3nc4ccccc4n4cnnc34)CC2)cc1`, which activation is on record?
The activation was -7.14% (inactive).

And the normalized cell count?
Its normalized cell count is 111%.

Which activation does the source give for `CC(NC(=O)Nc1ccc2c(c1)OCO2)c1ccncc1` (stereo not drawn) here?
The activation was -5.26% (inactive).

And the normalized cell count?
Its normalized cell count is 112%.

What does the source list for `CN(CC(=O)NC1CCCC1)S(=O)(=O)c1cnc[nH]1`?
activation: -7.14% (inactive); normalized cell count: 85%

Which activation does the source give for `Cc1cs/c(=N\N=C\c2ccc(O)cc2)n1Cc1ccco1` here?
Its activation is -7.69% (inactive).

And the normalized cell count?
Its normalized cell count is 109%.

For `COc1ccc(OCC(=O)N2CCN(C(=O)COc3ccccc3)CC2)cc1`, which activation is on record?
The activation was 411% (active).

And the normalized cell count?
The normalized cell count was 70.2%.

Which activation does the source give for `CCOC(=O)CNC(=O)CSc1ccc2nnc(-c3cccnc3)n2n1` here?
The activation was 0% (inactive).

And the normalized cell count?
The normalized cell count was 132%.

Which activation does the source give for `CC1(C)CC(=O)C(N=Nc2ccc(S(=O)(=O)N3CCCCCC3)cc2)=C(O)C1` here?
Its activation is 0% (inactive).

What about the normalized cell count of the same molecule?
Its normalized cell count is 78.9%.

Which activation does the source give for `CSCc1ccc(C(=O)Nc2cc(C)cc(C)c2)cc1` here?
Its activation is -9.09% (inactive).

What about the normalized cell count of the same molecule?
The normalized cell count was 139%.
